{
  "source": "ChEMBL document CHEMBL5230144",
  "about": "“Synthesis and Biological Evaluation of Celastrol Derivatives with Improved Cytotoxic Selectivity and Antitumor Activities” (J Nat Prod, 2021)",
  "key": {"[1]": {"assay": "Toxicity in nude mouse xenografted with human MDA-MB-231 cells assessed as decrease of red blood cells at 10 mg/kg, po measured after 26 days", "type": "organism-based", "conditions": "in vivo, 624 h, time 26 day", "how_it_was_run": "(§1)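 Female athymic nude mice (5–6 weeks) bore MDA-MB-231 xenografts and were randomized (n = 6) at a mean tumor volume of about 100 mm³. They received 10 mg/kg orally, with vehicle and carboplatin (10 mg/kg) groups. On the final day of administration, a routine blood examination counted white blood cells, red blood cells and platelets, compared against vehicle.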"}, "[2]": {"assay": "Toxicity in nude mouse xenografted with human MDA-MB-231 cells assessed as damage to liver at 10 mg/kg, po measured after 26 days by Hand E staining method", "type": "organism-based", "conditions": "in vivo, 624 h, time 26 day", "how_it_was_run": "(§2)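 Female athymic nude mice (5–6 weeks) bore MDA-MB-231 xenografts and were randomized (n = 6) once tumors averaged about 100 mm³. They were dosed orally at 10 mg/kg, alongside vehicle and carboplatin (10 mg/kg) groups. On the last day of administration, heart, liver, lungs and kidneys were examined by HE staining.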"}, "[3]": {"assay": "Toxicity in nude mouse xenografted with human MDA-MB-231 cells assessed as decrease of white blood cells at 10 mg/kg, po measured after 26 days", "type": "organism-based", "conditions": "in vivo, 624 h, time 26 day", "how_it_was_run": "as §1"}, "[4]": {"tested_on": "A549", "assay": "cells", "conditions": "Homo sapiens, A549, 48 h"}, "[5]": {"assay": "Cytotoxicity against human mesenchymal bone marrow stem cells measured after 48 hrs by MTT assay", "type": "toxicity, cell-based"}, "[6]": {"tested_on": "MCF7", "assay": "cells", "conditions": "Homo sapiens, MCF7, 48 h"}, "[7]": {"assay": "Toxicity in nude mouse xenografted with human MDA-MB-231 cells assessed as damage to heart at 10 mg/kg, po measured after 26 days by Hand E staining method", "type": "organism-based", "conditions": "in vivo, 624 h, time 26 day", "how_it_was_run": "as §2"}, "[8]": {"tested_on": "MDA-MB-231", "assay": "cells", "conditions": "Homo sapiens, MDA-MB-231, 48 h"}, "[9]": {"target": "T1, Heat shock protein HSP 90-beta/Hsp90 co-chaperone Cdc37 (Homo sapiens, UniProt P08238+Q16543)", "T1 sequence (P08238 whole entry)": "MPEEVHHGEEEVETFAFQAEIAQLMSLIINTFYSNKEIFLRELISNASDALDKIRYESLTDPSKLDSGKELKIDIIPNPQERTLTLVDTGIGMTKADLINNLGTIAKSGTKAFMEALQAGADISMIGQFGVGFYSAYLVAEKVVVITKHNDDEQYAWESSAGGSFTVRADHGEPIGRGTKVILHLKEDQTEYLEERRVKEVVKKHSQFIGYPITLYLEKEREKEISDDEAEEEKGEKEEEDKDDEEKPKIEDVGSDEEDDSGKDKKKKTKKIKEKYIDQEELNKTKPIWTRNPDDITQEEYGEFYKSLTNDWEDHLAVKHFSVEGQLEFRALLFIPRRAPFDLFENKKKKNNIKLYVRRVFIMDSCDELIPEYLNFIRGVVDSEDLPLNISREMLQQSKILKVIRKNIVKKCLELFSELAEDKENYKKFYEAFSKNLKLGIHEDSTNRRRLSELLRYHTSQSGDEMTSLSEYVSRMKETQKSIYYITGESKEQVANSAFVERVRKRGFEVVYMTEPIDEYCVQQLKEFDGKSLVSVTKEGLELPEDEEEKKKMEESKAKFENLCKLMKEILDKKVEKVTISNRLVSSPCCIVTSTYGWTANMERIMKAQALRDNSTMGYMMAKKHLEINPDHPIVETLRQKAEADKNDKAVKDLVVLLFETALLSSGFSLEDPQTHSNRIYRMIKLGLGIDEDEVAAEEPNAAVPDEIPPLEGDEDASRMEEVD", "T1 sequence (Q16543 whole entry)": "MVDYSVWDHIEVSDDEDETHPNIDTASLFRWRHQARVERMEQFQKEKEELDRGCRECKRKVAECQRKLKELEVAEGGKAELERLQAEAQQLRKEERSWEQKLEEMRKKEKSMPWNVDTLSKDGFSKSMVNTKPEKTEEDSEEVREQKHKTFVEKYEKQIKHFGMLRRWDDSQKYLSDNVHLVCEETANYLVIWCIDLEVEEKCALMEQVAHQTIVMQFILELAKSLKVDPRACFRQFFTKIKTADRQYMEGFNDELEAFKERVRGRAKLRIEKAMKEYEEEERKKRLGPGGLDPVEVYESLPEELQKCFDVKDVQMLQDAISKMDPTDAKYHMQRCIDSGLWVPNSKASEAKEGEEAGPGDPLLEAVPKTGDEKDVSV", "assay": "Disruption of His-tagged full length HSP90 (unknown origin)/GST-tagged Cdc37 (unknown origin) at 50 uM measured after 1 hr by HTRF method", "type": "protein-complex assay", "how_it_was_run": "(§3)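 HTRF in PBS with […], pH 7.3: His-tagged full-length Hsp90 and GST-tagged Cdc37 (each 250 nM final) with compound, 37 °C for 1 h. Anti-GST-Cryptate and anti-6His-XL665 then added for 0.5 h at 37 °C. Time-resolved fluorescence read at ex 320 nm, em 665/620 nm; ratio (665/620) × 10 000.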"}, "[10]": {"tested_on": "HUVEC", "assay": "Antimigratory activity against human HUVEC cells assessed as inhibition of cell migration at 0.1 uM measured after 12 to 24 hrs by wound scratch assay", "type": "functional, cell-based", "conditions": "time 12-24 hrs", "how_it_was_run": "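HUVEC monolayers were scratched and treated, with wound closure imaged at 0, 12 and 24 h. Migration was quantified as a migration ratio relative to 0 h.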"}, "[11]": {"assay": "Toxicity in nude mouse xenografted with human MDA-MB-231 cells assessed as damage to lungs at 10 mg/kg, po measured after 26 days by Hand E staining method", "type": "organism-based", "conditions": "in vivo, 624 h, time 26 day", "how_it_was_run": "as §2"}, "[12]": {"assay": "Toxicity in nude mouse xenografted with human MDA-MB-231 cells assessed as decrease of platelets at 10 mg/kg, po measured after 26 days", "type": "organism-based", "conditions": "in vivo, 624 h, time 26 day", "how_it_was_run": "as §1"}, "[13]": {"tested_on": "KB", "assay": "cells", "conditions": "Homo sapiens, 48 h"}, "[14]": {"assay": "Toxicity in nude mouse xenografted with human MDA-MB-231 cells assessed as damage to kidney at 10 mg/kg, po measured after 26 days by Hand E staining method", "type": "organism-based", "conditions": "in vivo, 624 h, time 26 day", "how_it_was_run": "as §2"}, "[15]": {"target": "T1, Heat shock protein HSP 90-beta/Hsp90 co-chaperone Cdc37", "assay": "Disruption of His-tagged full length HSP90 (unknown origin)/GST-tagged Cdc37 (unknown origin) measured after 1 hr by HTRF method", "type": "protein-complex assay", "how_it_was_run": "as §3"}, "[16]": {"assay": "Toxicity in nude mouse xenografted with human MDA-MB-231 cells assessed as decrease of body weight at 10 mg/kg, po measured after 26 days", "type": "organism-based", "conditions": "in vivo, 624 h, time 26 day", "how_it_was_run": "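Female athymic nude mice, 5−6 weeks old, carrying MDA-MB-231 xenografts; randomized at about 100 mm³ tumor volume, n = 6 per group. Groups were vehicle, carboplatin 10 mg/kg, celastrol 10 mg/kg and test compound 10 mg/kg oral. Body weight tracked from day 16 to day 26; blood counts taken on the last day.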"}},
  "note": "Active and inactive are the calls of the source. The rule behind the calls is not given here.",
  "data": [
    {"smiles": "CC1=C(O)C(=O)C=C2C1=CC=C1[C@@]2(C)CC[C@@]2(C)[C@@H]3C[C@](C)(C(=O)O)CC[C@]3(C)CC[C@]12C", "note": "[CELASTROL]", "values": [
      {"measurement": "Activity", "setting": "[1]", "value": "Toxic"},
      {"measurement": "Activity", "setting": "[2]", "value": "Toxic"},
      {"measurement": "Activity", "setting": "[3]", "value": "Toxic"},
      {"measurement": "IC50", "setting": "[4]", "value": 1800, "unit": "nM"},
      {"measurement": "IC50 at 48 h", "setting": "[5]", "value": 700, "unit": "nM"},
      {"measurement": "IC50", "setting": "[6]", "value": 1200, "unit": "nM"},
      {"measurement": "Activity", "setting": "[7]", "value": "Toxic"},
      {"measurement": "IC50", "setting": "[8]", "value": 900, "unit": "nM"},
      {"measurement": "inhibition", "setting": "[9]", "value": 82.3, "unit": "%"},
      {"measurement": "Activity", "setting": "[10]", "value": "inactive"},
      {"measurement": "Activity", "setting": "[11]", "value": "Toxic"},
      {"measurement": "Activity", "setting": "[12]", "value": "Toxic"},
      {"measurement": "IC50", "setting": "[13]", "value": 1700, "unit": "nM"},
      {"measurement": "Activity", "setting": "[14]", "value": "Toxic"}
    ]},
    {"smiles": "CC1=C(O)C(=O)C=C2C1=CC=C1[C@@]2(C)CC[C@@]2(C)[C@@H]3C[C@](C)(C(=O)OCc4ccccc4)CC[C@]3(C)CC[C@]12C", "values": [
      {"measurement": "IC50", "setting": "[4]", "value": 1300, "unit": "nM"},
      {"measurement": "IC50 at 48 h", "setting": "[5]", "value": 1000, "unit": "nM"},
      {"measurement": "IC50", "setting": "[6]", "value": 700, "unit": "nM"},
      {"measurement": "IC50", "setting": "[8]", "value": 400, "unit": "nM"},
      {"measurement": "IC50", "setting": "[15]", "value": 2400, "unit": "nM"},
      {"measurement": "inhibition", "setting": "[9]", "value": 90.1, "unit": "%"},
      {"measurement": "IC50", "setting": "[13]", "value": 600, "unit": "nM"}
    ]},
    {"smiles": "C#CCOC(=O)[C@]1(C)CC[C@]2(C)CC[C@]3(C)C4=CC=C5C(=CC(=O)C(OC(=O)N6CCC(N7CCCCC7)CC6)=C5C)[C@]4(C)CC[C@@]3(C)[C@@H]2C1", "values": [
      {"measurement": "Activity", "setting": "[1]", "value": "Non-Toxic"},
      {"measurement": "Activity", "setting": "[2]", "value": "Non-Toxic"},
      {"measurement": "Activity", "setting": "[16]", "value": "Toxic"},
      {"measurement": "Activity", "setting": "[3]", "value": "Non-Toxic"},
      {"measurement": "IC50 at 48 h", "setting": "[5]", "value": 2800, "unit": "nM"},
      {"measurement": "Activity", "setting": "[7]", "value": "Non-Toxic"},
      {"measurement": "IC50", "setting": "[8]", "value": 200, "unit": "nM"},
      {"measurement": "Activity", "setting": "[11]", "value": "Non-Toxic"},
      {"measurement": "Activity", "setting": "[12]", "value": "Non-Toxic"},
      {"measurement": "Activity", "setting": "[14]", "value": "Non-Toxic"}
    ]},
    {"smiles": "CC1=C(O)C(=O)C=C2C1=CC=C1[C@@]2(C)CC[C@@]2(C)[C@@H]3C[C@](C)(C(=O)OCc4ccccc4C)CC[C@]3(C)CC[C@]12C", "values": [
      {"measurement": "IC50", "setting": "[15]", "value": 10000, "unit": "nM"}
    ]},
    {"smiles": "CC1=C(O)C(=O)C=C2C1=CC=C1[C@@]2(C)CC[C@@]2(C)[C@@H]3C[C@](C)(C(=O)OCC4CCCCC4)CC[C@]3(C)CC[C@]12C", "values": [
      {"measurement": "IC50", "setting": "[15]", "value": 2900, "unit": "nM"}
    ]},
    {"smiles": "COCCOC(=O)[C@]1(C)CC[C@]2(C)CC[C@]3(C)C4=CC=C5C(=CC(=O)C(O)=C5C)[C@]4(C)CC[C@@]3(C)[C@@H]2C1", "values": [
      {"measurement": "IC50", "setting": "[15]", "value": 6700, "unit": "nM"}
    ]}
  ]
}
